The term logP denotes the decadic logarithm of the partition coefficient of the neutral form, usually between octanol and water.

Consider three molecules from ChEMBL document CHEMBL3297702, “Improving photodynamic inactivation of bacteria in dentistry: highly effective and fast killing of oral key pathogens with novel tooth-colored type-II photosensitizers” (J Med Chem, 2014).

Series [1] is described as follows: Induction of singlet oxygen generation measured over 20 mins by luminescence assay. It is filed as physicochemical.
A short description of series [2]: Photobleaching of the compound irradiated with laser energy at 405 nm for 5 mins. The class given is physicochemical. The arrangement: dose or concentration left out as unconfirmed.
Series [3] is described as follows: Octanol-water partition coefficient, log P of the compound at 1 x 10^-4 mol at room temperature after 10 mins by UV/vis spectroscopic analysis. It is filed as physicochemical.
In series [4] the test system is Enterococcus faecalis. Briefly: Photodynamic inactivation of Enterococcus faecalis ATCC 29212 assessed as reduction of log10 CFU at 1 to 250 uM preincubated for 10 secs followed by irradiation with 25 j/cm'2 for 20 secs measured after 24 hrs by agar plating method. It is filed as functional, organism-based. The method in brief: (§1)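 E. faecalis ATCC 29212, aerobic overnight BHI culture at 37 °C, was harvested at stationary phase and suspended in PBS at 10^7–10^8 bacteria/mL. It was mixed 1:1 with PS to 0–250 µM final, held 10 s, then illuminated (1260 ± 50 mW/cm2) or kept dark. Dilutions were plated on Mueller-Hinton agar, aerobic 37 °C 24 h, CFU counted. Medians of three independent triplicate experiments, referred to untreated controls.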

Series [5] relates to Enterococcus faecalis. Put plainly: Photodynamic inactivation of Enterococcus faecalis ATCC 29212 assessed as reduction of log10 CFU at 1 uM incubated prior to irradiation with 25 j/cm'2 for 20 secs measured after 24 hrs by agar plating method (reference value: <1 no unit). The class given is functional. The method in brief: as §1
Series [6] deals with Enterococcus faecalis. Briefly: Photodynamic inactivation of Enterococcus faecalis ATCC 29212 assessed as reduction of log10 CFU at 1 uM incubated prior to irradiation with 150 j/cm'2 for 120 secs measured after 24 hrs by agar plating method (reference value: <1 no unit). The class given is functional. The method in brief:
as §1

Series [7] concerns Enterococcus faecalis. Put plainly: Photodynamic inactivation of Enterococcus faecalis ATCC 29212 assessed as reduction of log10 CFU at 1 uM incubated prior to irradiation with 50 j/cm'2 for 40 secs measured after 24 hrs by agar plating method (reference value: <1 no unit). The class given is functional. In outline:
as §1

The test system of series [8] is Enterococcus faecalis. Briefly: Photodynamic inactivation of Enterococcus faecalis ATCC 29212 assessed as reduction of log10 CFU at 5 uM incubated prior to irradiation with 25 j/cm'2 for 20 secs measured after 24 hrs by agar plating method (reference value: <1 no unit). It is filed as functional. The method in brief:
as §1

Series [9] relates to Enterococcus faecalis. Briefly: Photodynamic inactivation of Enterococcus faecalis ATCC 29212 assessed as reduction of log10 CFU at 5 uM incubated prior to irradiation with 50 j/cm'2 for 40 secs measured after 24 hrs by agar plating method (reference value: <1 no unit). The class given is functional. The method in brief:
as §1

Series [10] deals with Enterococcus faecalis. Briefly: Photodynamic inactivation of Enterococcus faecalis ATCC 29212 assessed as reduction of log10 CFU at 5 uM incubated prior to irradiation with 150 j/cm'2 for 120 secs measured after 24 hrs by agar plating method (reference value: <1 no unit). It is filed as functional. In outline: as §1
The test system of series [11] is Enterococcus faecalis. Put plainly: Photodynamic inactivation of Enterococcus faecalis ATCC 29212 assessed as reduction of log10 CFU at 10 uM incubated prior to irradiation with 25 j/cm'2 for 20 secs measured after 24 hrs by agar plating method (reference value: <1 no unit). The class given is functional. The method in brief:
as §1

Series [12] deals with Enterococcus faecalis. Briefly: Photodynamic inactivation of Enterococcus faecalis ATCC 29212 assessed as reduction of log10 CFU at 10 uM incubated prior to irradiation with 50 j/cm'2 for 40 secs measured after 24 hrs by agar plating method (reference value: <1 no unit). It is filed as functional. In outline:
as §1

Series [13] deals with Enterococcus faecalis. Put plainly: Photodynamic inactivation of Enterococcus faecalis ATCC 29212 assessed as reduction of log10 CFU at 10 uM incubated prior to irradiation with 150 j/cm'2 for 120 secs measured after 24 hrs by agar plating method (reference value: <1 no unit). The class given is functional. In outline:
as §1

For series [14], the system named is Enterococcus faecalis. Put plainly: Photodynamic inactivation of Enterococcus faecalis ATCC 29212 assessed as reduction of log10 CFU at 100 uM incubated prior to irradiation with 25 j/cm'2 for 20 secs measured after 24 hrs by agar plating method (reference value: <1 no unit). It is filed as functional. In outline:
as §1

Series [15] relates to Enterococcus faecalis. Briefly: Photodynamic inactivation of Enterococcus faecalis ATCC 29212 assessed as reduction of log10 CFU at 100 uM incubated prior to irradiation with 50 j/cm'2 for 40 secs measured after 24 hrs by agar plating method (reference value: <1 no unit). It is filed as functional. The method in brief:
as §1

For series [16], the system named is Enterococcus faecalis. Briefly: Photodynamic inactivation of Enterococcus faecalis ATCC 29212 assessed as reduction of log10 CFU at 100 uM incubated prior to irradiation with 150 j/cm'2 for 120 secs measured after 24 hrs by agar plating method (reference value: <1 no unit). The class given is functional. In outline: as §1
For series [17], the system named is Streptococcus mutans. Briefly: Photodynamic inactivation of Streptococcus mutans ATCC 25175 assessed as reduction of log10 CFU at 1 uM incubated prior to irradiation with 150 j/cm'2 for 120 secs measured after 48 hrs by agar plating method (reference value: <1 no unit). The class given is functional.
The subject of series [18] is Streptococcus mutans. Put plainly: Photodynamic inactivation of Streptococcus mutans ATCC 25175 assessed as reduction of log10 CFU at 10 uM incubated prior to irradiation with 25 j/cm'2 for 20 secs measured after 48 hrs by agar plating method (reference value: <1 no unit). It is filed as functional.
Series [19] has as its system Streptococcus mutans. Briefly: Photodynamic inactivation of Streptococcus mutans ATCC 25175 assessed as reduction of log10 CFU at 10 uM incubated prior to irradiation with 50 j/cm'2 for 40 secs measured after 48 hrs by agar plating method (reference value: <1 no unit). It is filed as functional.
The subject of series [20] is Streptococcus mutans. Put plainly: Photodynamic inactivation of Streptococcus mutans ATCC 25175 assessed as reduction of log10 CFU at 100 uM incubated prior to irradiation with 150 j/cm'2 for 120 secs measured after 48 hrs by agar plating method (reference value: <1 no unit). It is filed as functional.
The subject of the next series is Actinomyces naeslundii. Put plainly: Photodynamic inactivation of Actinomyces naeslundii T14V assessed as reduction of log10 CFU at 5 uM incubated prior to irradiation with 150 j/cm'2 for 120 secs measured after 48 hrs by agar plating method (reference value: <1 no unit). The class given is functional. In outline: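 A. naeslundii T14V grown overnight at 37 °C, shaken, aerobically in BHI broth. Harvested at stationary phase, resuspended in PBS to 10^7–10^8 bacteria/mL (OD600). Mixed 1:1 with PS (final 0–250 µM) or water, 10 s incubation, then blue photopolymerizer light (1260 ± 50 mW/cm2) or dark. Tenfold dilutions plated on blood agar, aerobic 37 °C 48 h, CFU counted; medians of three independent experiments in triplicate.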

For series [21], the system named is Aggregatibacter actinomycetemcomitans. Put plainly: Photodynamic inactivation of Aggregatibacter actinomycetemcomitans ATCC 43718 assessed as reduction of log10 CFU at 5 uM incubated prior to irradiation with 25 j/cm'2 for 20 secs measured after 48 hrs by agar plating method relative to control. The class given is functional, Y4. The method in brief: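 A. actinomycetemcomitans ATCC 43718 cultured overnight in BHI broth under anaerobic conditions, 37 °C with shaking. Stationary-phase cells were spun down, taken up in PBS to 10^7–10^8/mL, and combined 1:1 with PS (final 0–250 µM) or water. After 10 s they were irradiated at 1260 ± 50 mW/cm2 or kept dark. Serial dilutions went onto BHI agar, incubated anaerobically at 37 °C for 48 h, and CFU were scored. Results are medians from 3 experiments × triplicate versus untreated controls.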

Calls of active or inactive are those of the source. The calls are words filed in the database; no cut-off is given here. A value given as a limit tells only on which side of the number the result lay.

Take `O=C1C(C[n+]2ccccc2)=Cc2cccc3cccc1c23.[Cl-]`: the outcome in series [1] was Active. The Stability entry in series [2] was “Unstable”. The log partition coefficient (logP) at 10 min in series [3] was -1.3. Also, in the series with Enterococcus faecalis [4], the outcome was Active. Also, the log10cfu with Enterococcus faecalis [5] is under 1; in the series on Enterococcus faecalis [6], under 3; in the series on Enterococcus faecalis [7], under 1; with Enterococcus faecalis [8], under 1; with Enterococcus faecalis [9] it was under 3; with Enterococcus faecalis [10], over 6. Moreover, the log10cfu is under 3 in the series on Enterococcus faecalis [11]; over 6 in the series with Enterococcus faecalis [12]; over 6 in the series with Enterococcus faecalis [13]; over 6 with Enterococcus faecalis [14]; over 6 in the series with Enterococcus faecalis [15]; over 6 in the series on Enterococcus faecalis [16]. Moreover, the log10cfu is under 3 with Streptococcus mutans [17]; under 3 in the series on Streptococcus mutans [18]; over 6 with Streptococcus mutans [19]; over 6 in the series on Streptococcus mutans [20]; over 5 in the series with Actinomyces naeslundii; under 3 in series [21].
Regarding `C[N+](C)(CCO)CC1=Cc2cccc3cccc(c23)C1=O.[Cl-]`, the result in [1] was Active. The Stability result in [2] was “Unstable”. Moreover, in [3], the lipophilicity (logP) at 10 min was -1.3. For the same molecule, the log10cfu is on record as under 1 with Enterococcus faecalis [5]; under 1 in the series on Enterococcus faecalis [6]; under 1 in the series with Enterococcus faecalis [7]; under 1 in the series on Enterococcus faecalis [8]; under 1 in the series with Enterococcus faecalis [9]; under 3 in the series on Enterococcus faecalis [10]. The log10cfu with Enterococcus faecalis [11] was under 3; in the series with Enterococcus faecalis [12] it was under 3; in the series with Enterococcus faecalis [13] it was over 6; with Enterococcus faecalis [14], over 6; with Enterococcus faecalis [15], over 6; in the series on Enterococcus faecalis [16] it was over 6. Further, the log10cfu is under 1 in the series with Streptococcus mutans [17]; under 1 with Streptococcus mutans [18]; under 3 with Streptococcus mutans [19]; over 6 in the series with Streptococcus mutans [20]; under 5 with Actinomyces naeslundii; under 3 in series [21].
As to `C[N+](C)(C)CC1=Cc2cccc3cccc(c23)C1=O.[Cl-]`, in series [1], the outcome was Active. Besides, the Stability entry in series [2] is given as “Unstable”. Moreover, in [3], the logP at 10 min is -1.4. The result in the series with Enterococcus faecalis [4] was Active. The log10cfu in the series on Enterococcus faecalis [5] was under 1; with Enterococcus faecalis [6] it was under 3; in the series on Enterococcus faecalis [7] it was under 1; with Enterococcus faecalis [8], under 1; with Enterococcus faecalis [9] it was under 3; in the series on Enterococcus faecalis [10] it was over 6. Also, the log10cfu in the series with Enterococcus faecalis [11] was under 1; in the series on Enterococcus faecalis [12], under 3; with Enterococcus faecalis [13], over 6; with Enterococcus faecalis [14], over 6; in the series on Enterococcus faecalis [15], over 6; in the series on Enterococcus faecalis [16], over 6.
